# High-throughput results (PubChem)
# CHO parental Ca = counter-screen for OX1R antagonists: effect in parental CHO cells; 0.63% of 330,000 active; AID 463079; parental CHO-K1, ATP-induced calcium, Fluo-8 fluorescence; inhibition, % at 5.6 µM;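 active = inhibition above that plate's mean sample inhibition plus 3 SD, cut at about 26% in these data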;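 note: 0% = ATP-challenged DMSO wells and 100% = DMSO wells without ATP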
#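 Material: Parental CHO cells | Reagent: ATP | Compound dosing: Single nominal dose of 5.6 µM per compound | Detection: Intracellular calcium via Fluo-8 no-wash fluorescent dye | Read-out: % inhibition of ATP-induced calcium mobilization | Benchmarks: Low control ATP plus DMSO, high control DMSO only | Replicates: Singlicate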
# OX1R antag-1 = antagonists of human orexin 1 receptor (OX1R). 1.8% of 330,000 active. inhibition, % at 6.6 µM. OX1R-expressing cells, FRET antagonist read-out. O43613; in the data active = inhibition mostly above about 38%, no sharp cut-off; inactive = mostly below about 40%;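 note: 0% = agonist challenge alone and 100% = reference antagonist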
# TAAR1 ag = human TAAR1 agonism | Q96RJ0 | CHO RD-HGA16 TAAR1, Fluo-8 calcium fluorescence; vehicle wells 0%, saturating PEA agonist 100% | activation, % at 3 µM | 0.99% of 360,000 active;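 active = activation above the mean activation of all test compounds in the run plus 3 SD, cut at about 38% in these data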
# Target sequence (Q96RJ0 whole entry, looked up): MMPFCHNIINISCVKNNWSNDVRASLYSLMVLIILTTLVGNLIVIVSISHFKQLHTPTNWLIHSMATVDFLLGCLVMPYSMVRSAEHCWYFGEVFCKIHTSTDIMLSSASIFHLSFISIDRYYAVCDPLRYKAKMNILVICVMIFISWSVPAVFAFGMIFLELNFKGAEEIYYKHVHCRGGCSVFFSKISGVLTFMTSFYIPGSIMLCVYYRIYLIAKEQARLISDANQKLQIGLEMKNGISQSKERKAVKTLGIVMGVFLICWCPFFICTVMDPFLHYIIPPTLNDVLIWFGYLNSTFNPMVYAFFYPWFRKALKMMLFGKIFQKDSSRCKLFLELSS
#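 Test system: RD-HGA16 (CHO) cells co-expressing Gα16 and hTAAR1 | Doses: Single dose, 3 µM | Schedule: 17-24 h seeding, 75 min 37 °C dye, 30 min RT | Evaluation: % activation from peak over basal fluorescence ratio, DMSO-to-PEA scaled | Technique: Kinetic Fluo-8 calcium fluorescence | Benchmarks: Low control DMSO, high control PEA (EC100)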
# TAAR1 antag = antagonists of human TAAR1 | Q96RJ0 | inhibition, % at 3 µM | 1.5% of 360,000 active | CHO RD-HGA16 TAAR1, Fluo-8 calcium fluorescence, antagonist | AID 624466;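 active = inhibition above a per-plate cutoff, the mean inhibition of test compounds on that plate plus 3 SD, cut at about 49% in these data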;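 note: 0% = DMSO plus EC80 beta-PEA response and 100% = DMSO alone without agonist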
#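 test system = CHO RD-HGA16 cells bearing hTAAR1 | replication = singlicate | controls = DMSO-only wells and EC80 β-PEA-stimulated wells | reagent = EC80 β-phenethylamine stimulus | read-out basis = percent inhibition of PEA-evoked calcium signal, max/basal emission ratio | schedule = seeding 17-24 h prior, 75-min 37 °C, 30-min RT dye loading | signal = kinetic Fluo-8 calcium fluorescence measurement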
# GPR7 antagonist = blocks human GPR7 receptor signaling; GPR7-expressing cells, fluorescence antagonist assay; inhibition, % at 4.4 µM; 1.1% of 290,000 active; AID 1861; in the data active = inhibition above about 16%, passing the limit was not always enough;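 note: cells stimulated with the agonist NPW; 0% = agonist with vehicle and 100% = vehicle without agonist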
# Target sequence (P48145 whole entry, looked up): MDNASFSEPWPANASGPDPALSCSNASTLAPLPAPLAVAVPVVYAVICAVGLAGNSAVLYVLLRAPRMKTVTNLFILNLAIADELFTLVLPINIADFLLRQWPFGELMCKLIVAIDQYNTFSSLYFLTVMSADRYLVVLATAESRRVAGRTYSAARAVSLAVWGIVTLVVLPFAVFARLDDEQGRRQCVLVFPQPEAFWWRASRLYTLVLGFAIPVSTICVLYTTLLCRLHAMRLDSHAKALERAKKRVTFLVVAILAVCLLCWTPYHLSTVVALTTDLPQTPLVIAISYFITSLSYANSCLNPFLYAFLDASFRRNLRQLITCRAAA
# OX1R antag-2 = human HCRTR1 antagonism | CHO/OX1R cells, Fluo-8 calcium fluorescence, orexin A | O43613 | AID 434989 | 0.43% of 330,000 active | inhibition, % at 5 µM;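 active = inhibition above its plate's threshold, mean inhibition of all tested compounds on the plate plus 3 SD, cut at about 37% in these data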;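 note: 0% = orexin A challenge wells and 100% = SB-334867-A antagonist wells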
# Numbers without * were called inactive; · = no result given. Sampled rows, rich in hits. Any-hit rate of the full collection: about 4.5%.
SMILES,CHO parental Ca,OX1R antag-1,TAAR1 ag,TAAR1 antag,GPR7 antagonist,OX1R antag-2
CC(=O)Nc1cccc(-c2ccnc3c2CC(C(=O)NCc2ccc(N4CCN(C)CC4)cc2)O3)c1 (centres undefined),·,·,2.2,-19.5,·,·
CCCCCCC[C@@H](C/C=C/CCC(=O)N(C)C/C(=C/Cl)C/C(=C\C(=O)N1CC(OC)=CC1=O)OC)OC,34.4,41.8*,-1.0,7.0,·,57.1*
Cc1ccccc1CCNC(=O)Cn1ccc2cc(S(=O)(=O)N3CCCC3)ccc21,-16.2,46.0*,18.3,-13.2,3.8,16.2
CCn1c2ccccc2c2cc([N+](=O)[O-])ccc21,-29.6,21.5,-0.2,-7.4,-7.7,-39.1
Nc1nnc(SCC(=O)OCC(=O)Nc2ccc(Br)cc2)s1,2.0,11.7,44.1*,1.2,-3.8,8.9
C[C@]12CCC3c4ccc(OCC(=O)O)cc4CCC3C1CCC2=O (some centres undefined),-4.9,-0.6,1.2,9.4,21.6*,-1.8
O=C(CCN1C(=O)/C(=C/c2cccs2)SC1=S)Nc1ccc(O)cc1,0.8,23.3,4.2,14.7,5.9,-9.2
CCCCc1c(-c2ccccc2OC)ncn1Cc1ccc(OC)cc1,·,·,1.3,19.6,·,·
CCN(CC(=O)NCc1cccs1)C(=O)c1cccc(Cl)c1,-6.5,2.7,0.4,10.8,·,-0.3
O=C(CN1C(=O)c2cccc([N+](=O)[O-])c2C1=O)NCc1ccccc1,-11.6,19.1,0.8,-5.7,-3.3,-15.8
CC(C)Cn1c(N)c(C(=O)COC(=O)CCc2nc3ccccc3s2)c(=O)n(C)c1=O,34.1*,34.8,13.4,36.9,21.1,40.4
O=C(NCc1nc(-c2ccc(C(F)(F)F)cc2)no1)Nc1ccc(F)cc1F,12.3,8.6,0.7,-7.9,-8.9,-7.9
Cc1cc(S(=O)(=O)N2CCCOC2CNC(=O)C(=O)NCc2cccs2)ccc1F (centres undefined),-13.6,22.2,-0.6,-10.8,-15.4,-11.7
COc1ccc(-n2c(C)cc(C(=O)COC(=O)Cn3cnc4ccccc43)c2C)cc1,33.7*,32.3,4.9,26.8,-0.2,17.6
CCCCN(CC)CCCNC(=O)C1CCN(c2ncnc3c2sc2cccc(F)c23)CC1,-14.9,62.3*,0.8,-18.8,-4.3,-11.2
Cc1[nH]c2ccccc2c1/C=N/Nc1ccccc1[N+](=O)[O-],-17.6,66.6*,-2.0,-34.0,-16.0,1.6
COc1ccc(CNC(=O)c2cccc3c(-c4cccc(C(N)=O)c4)coc23)cc1OC,·,·,21.0,55.7*,·,·
Oc1ccc(Cl)cc1CNCc1ccc(Cl)nc1,-14.0,-2.9,39.6*,11.8,·,-14.9
COc1ccc(CCn2c(=N)c(C(=O)NCC3CCCO3)cc3c(=O)n4ccccc4nc32)cc1 (centres undefined),-16.9,57.8*,1.5,-18.3,-8.6,-14.1
O=C1c2cccc3cccc(c23)C(=O)N1c1cccnc1,-14.7,48.1*,5.0,-27.2,-12.3,-16.3
Cc1ccccc1C(=O)N1CCC2CC1c1cc(Cl)ccc12 (centres undefined),·,·,4.1,-10.4,·,·
O=C(NN1CC(C(=O)OCc2ccc(Cl)cc2Cl)CC1=O)c1ccccc1 (centres undefined),·,·,6.6,-3.5,-8.3,·
COc1ccc(C(=O)NC(C)c2ccncc2)cc1S(=O)(=O)N(C)Cc1ccccc1 (centres undefined),2.6,1.5,1.2,3.8,·,-9.7
COc1ccc(C(=O)CSc2nnc(Cn3cnc4ccccc43)o2)cc1,38.2*,30.1,9.2,17.1,3.7,35.5
COCCNc1nnc(SCC(=O)NNC(=O)c2ccc([N+](=O)[O-])cc2)s1,-1.3,58.8*,1.8,-18.1,·,-10.1
SMILES,CHO parental Ca,OX1R antag-1,TAAR1 ag,TAAR1 antag,GPR7 antagonist,OX1R antag-2
O=C(Nc1cccc(F)c1)/C(=C/c1ccco1)NC(=O)c1ccco1,-8.7,46.9,3.7,-2.7,-2.9,-4.7
OC(COc1ccccc1Cl)CN1CCN(CC(O)COc2ccccc2Cl)CC1 (centres undefined),-9.4,12.2,28.5,50.5*,9.2,-18.1
O=C(O)c1cccc(CN2C(=O)SC(Nc3ccccc3)C2=O)c1 (centres undefined),-7.9,20.2,4.5,-3.8,3.2,-12.2
CC(=O)Nc1ccc(S(=O)(=O)N2CCN(S(=O)(=O)N3CCCCCC3)CC2)cc1,-14.9,9.1,23.3,2.9,19.2*,-22.9
CCN(CC)C(=S)SC1CCCCN(C(=O)c2ccc(F)cc2)C1=O (centres undefined),-23.1,13.0,7.5,19.4,-8.7,-44.3
Cc1ccc(C(=O)CCC(=O)Nc2ccc(Cl)c(S(=O)(=O)Nc3cccc(Cl)c3)c2)cc1,-17.3,4.2,3.5,-8.9,5.1,-17.0
COC(=O)C1=C(C)N(Cc2cccc(C(F)(F)F)c2)C(=NCc2cc(OC)c(OC)c(OC)c2)NC1c1ccccc1C(F)(F)F (centres undefined),·,·,3.4,5.8,·,·
O=C(Oc1ccc(Cl)c2cccnc12)N1CCOCC1,-22.5,13.0,-0.3,-19.9,-11.8,-7.0
FC(F)(F)c1ccc(NC(=S)NCc2ccccc2)cc1,29.8*,17.8,13.3,34.3,24.4*,28.1
CCOC(=O)c1csc(-c2sccc2Br)n1,-8.4,44.9*,3.5,-52.3,-4.9,-11.4
COC(=O)[C@]12CCCCC=C1N(CCc1ccc(OC)c(OC)c1)C(=O)[C@H](CC(=O)NCc1cccc(C(F)(F)F)c1)C2,·,·,4.8,48.7*,·,·
COc1cc(OC)nc(Nc2nc(C(N)Cc3ccc(Cl)cc3)cs2)n1 (centres undefined),·,·,46.8*,37.4,·,·
COc1cc2c(cc1OC)C(c1ccccc1)N(C(=O)c1ccco1)CC2 (centres undefined),-12.8,33.0*,-0.6,13.3,·,2.9
CCOc1cccc(CNCCO)c1OCc1ccc(Cl)cc1,-17.6,7.3,8.4,12.0,0.0,-21.1
Cc1cc(/C=C2\C(=N)N3N=C(C(C)C)SC3=NC2=O)c(C)n1Cc1ccccc1,65.0*,6.3,7.9,7.4,-12.9,102.5*
COc1ccc(CNC(=O)[C@H](C)N2C(=O)N3CCc4c([nH]c5ccc(OC)cc45)[C@@]3(C)C2=O)cc1,-18.8,16.1,11.9,30.4,8.2,-32.0
COc1ccc(-c2[nH]ncc2-c2cscn2)c(O)c1,-10.3,8.5,1.1,16.7,5.2,-1.1
COc1cc(/C=C2\SC(=S)N(NS(=O)(=O)c3ccccc3)C2=O)ccc1O,44.1*,47.0,16.5,0.2,-8.8,23.7
COc1cc(C(=O)COC(=O)c2cc([N+](=O)[O-])ccc2N2CCOCC2)ccc1OC(F)F,2.0,27.9,-0.9,17.5,·,-10.9
